For test [1], the species on record is Homo sapiens. Description: Covalent inhibition of GST-tagged TEAD4 C367S mutant (unknown origin) expressed in Escherichia coli BL21 (DE3)/FAM-labelled YAP1 (60 to 99 residues)(unknown origin) protein-protein interaction assessed as protein-compound adduct formation at 100 uM incubated for 24 hrs at 4 degree C followed by mass spectrometry analysis. An outline of the steps:
(§1)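 Intact-protein MS: 2.5 μM protein (TEAD4 217–434 with GST cleaved, TEAD4C367S, TEAD1 209–426, TEAD2 217–447 or TEAD3 210–427) incubated with 100 μM compound in PBS for 24 h at 4 °C. Samples were centrifuged to remove precipitate, desalted on a C3 reverse-phase column with a water/acetonitrile 0.1% formic acid gradient, and masses were read by Q-TOF. Adduct peaks were reported as percent.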

Test [2] addresses T1, YAP1-TEAD4 (Homo sapiens) (UniProt P46937+Q15561). Put plainly: Inhibition of GST-tagged TEAD4 (217 to 434 residues) (unknown origin) expressed in Escherichia coli BL21 (DE3) cells/FAM-labelled YAP1 (60 to 99 residues)(unknown origin) protein-protein interaction assessed maximum inhibition preincubated for 6 hrs at 4 degree C with TEAD4 followed by fluorescent labelled YAP1 addition by fluorescence polarization assay. An outline of the steps: (§2)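 Time-course FP: 64 nM TEAD4 was preincubated with varying compound concentrations for 0.5, 6, 24 or 48 h at 4 °C in PBS with 0.01% Triton X-100. 16 nM FAM-YAP1 60–99 peptide was then added and polarization read at 485/535 nm, n = 2. Inhibition was taken relative to no-compound and no-protein controls.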

For test [3], the target named is T1, YAP1-TEAD4 (Homo sapiens). Description: Inhibition of GST-tagged TEAD4 (217 to 434 residues) (unknown origin) expressed in Escherichia coli BL21 (DE3) cells/FAM-labelled YAP1 (60 to 99 residues)(unknown origin) protein-protein interaction assessed maximum inhibition preincubated for 48 hrs at 4 degree C with TEAD4 followed by fluorescent labelled YAP1 addition by fluorescence polarization assay. In short, it runs like this:
as §2

Test [4] deals with YAP1-TEAD4 (Homo sapiens, UniProt Q15561). Description: Covalent inhibition of GST-tagged TEAD4 (217 to 434 residues) (unknown origin) expressed in Escherichia coli BL21 (DE3) cells/FAM-labelled YAP1 (60 to 99 residues)(unknown origin) protein-protein interaction assessed as protein-compound adduct formation by measuring inhibition constant at 100 uM incubated for 0.5 to 6 hrs at 4 degree C followed by mass spectrometry analysis. In short, it runs like this: (§3)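 Kinetics by MS: 2.5 μM TEAD4 was incubated at 4 °C with 3.1–100 μM compound. Aliquots were quenched with 0.1 M formic acid at set times from 0.5 h upward and analysed by whole-protein MS. Adduct relative to unreacted protein was fit to 100×(1−e^(−kobs·t)) to give kobs. kobs versus concentration was fit hyperbolically for kinact and KI, or linearly for kinact/KI where no plateau was reached.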

The target in test [5] is T1, YAP1-TEAD4 (Homo sapiens). Description: Covalent inhibition of GST-tagged TEAD4 (217 to 434 residues) (unknown origin) expressed in Escherichia coli BL21 (DE3) cells/FAM-labelled YAP1 (60 to 99 residues)(unknown origin) protein-protein interaction assessed as protein-compound adduct formation by measuring reaction half life at 100 uM incubated for 0.5 to 6 hrs at 4 degree C followed by mass spectrometry analysis. The settings on record: time 0.5-6 hrs. An outline of the steps:
as §3

For test [6], the target named is T1, YAP1-TEAD4 (Homo sapiens). Put plainly: Covalent inhibition of GST-tagged TEAD4 (217 to 434 residues) (unknown origin) expressed in Escherichia coli BL21 (DE3) cells/FAM-labelled YAP1 (60 to 99 residues)(unknown origin) protein-protein interaction assessed as additional protein-compound adduct formation at 100 uM incubated for 24 hrs at 4 degree C followed by mass spectrometry analysis. An outline of the steps:
as §1

Test [7] has as its target T2, Transcriptional coactivator YAP1/Transcriptional enhancer factor TEF-1 (Homo sapiens) (UniProt P46937+P28347). Description: Inhibition of TEAD1 (209 to 426 residues) (unknown origin) expressed in Escherichia coli BL21 (DE3) cells/FAM-labelled YAP1 (60 to 99 residues)(unknown origin) protein-protein interaction preincubated for 24 hrs at 4 degree C with compound followed by fluorescent labelled YAP1 addition by fluorescence polarization assay. In short, it runs like this: (§4)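 FP: 64 nM TEAD4, TEAD4C367S, TEAD2 or TEAD3, or 250 nM TEAD1, was preincubated with compound for 24 h at 4 °C in PBS with 0.01% Triton X-100. FAM-YAP1 60–99 peptide (disulfide-crosslinked) was then added at 16 nM final. Polarization was read at ex 485/em 535 nm. Percent inhibition was taken relative to no-compound and no-protein controls. The single-point primary screen used 50 μM.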

The target of test [8] is T3, TEAD2-YAP1 (Homo sapiens) (UniProt P46937+Q15562). Description: Inhibition of TEAD2 (217 to 447 residues) (unknown origin) expressed in Escherichia coli BL21 (DE3) cells/FAM-labelled YAP1 (60 to 99 residues)(unknown origin) protein-protein interaction preincubated for 24 hrs at 4 degree C with compound followed by fluorescent labelled YAP1 addition by fluorescence polarization assay. An outline of the steps:
as §4

Test [9] addresses T4, TEAD3-YAP1 (Homo sapiens) (UniProt P46937+Q99594). Put plainly: Inhibition of TEAD3 (210 to 427 residues) (unknown origin) expressed in Escherichia coli BL21 (DE3) cells/FAM-labelled YAP1 (60 to 99 residues)(unknown origin) protein-protein interaction preincubated for 24 hrs at 4 degree C with compound followed by fluorescent labelled YAP1 addition by fluorescence polarization assay. An outline of the steps: as §4

Test [10] concerns the target T2, Transcriptional coactivator YAP1/Transcriptional enhancer factor TEF-1 (Homo sapiens). Description: Covalent inhibition of TEAD1 (209 to 426 residues) (unknown origin) expressed in Escherichia coli BL21 (DE3) cells/FAM-labelled YAP1 (60 to 99 residues)(unknown origin) protein-protein interaction assessed as protein-compound adduct formation at 100 uM incubated for 24 hrs at 4 degree C followed by mass spectrometry analysis. An outline of the steps: as §1

Test [11] addresses T3, TEAD2-YAP1 (Homo sapiens). Description: Covalent inhibition of TEAD2 (217 to 447 residues) (unknown origin) expressed in Escherichia coli BL21 (DE3) cells/FAM-labelled YAP1 (60 to 99 residues)(unknown origin) protein-protein interaction assessed as protein-compound adduct formation at 100 uM incubated for 24 hrs at 4 degree C followed by mass spectrometry analysis. An outline of the steps:
as §1

In test [12] the target is T4, TEAD3-YAP1 (Homo sapiens). Put plainly: Covalent inhibition of TEAD3 (210 to 427 residues) (unknown origin) expressed in Escherichia coli BL21 (DE3) cells/FAM-labelled YAP1 (60 to 99 residues)(unknown origin) protein-protein interaction assessed as protein-compound adduct formation at 100 uM incubated for 24 hrs at 4 degree C followed by mass spectrometry analysis. In short, it runs like this: as §1

Calls of active or inactive are those of the source. The calls are words filed in the database; no cut-off is given here.

T2 sequence (P28347 whole entry, looked up, the tested form may be a part): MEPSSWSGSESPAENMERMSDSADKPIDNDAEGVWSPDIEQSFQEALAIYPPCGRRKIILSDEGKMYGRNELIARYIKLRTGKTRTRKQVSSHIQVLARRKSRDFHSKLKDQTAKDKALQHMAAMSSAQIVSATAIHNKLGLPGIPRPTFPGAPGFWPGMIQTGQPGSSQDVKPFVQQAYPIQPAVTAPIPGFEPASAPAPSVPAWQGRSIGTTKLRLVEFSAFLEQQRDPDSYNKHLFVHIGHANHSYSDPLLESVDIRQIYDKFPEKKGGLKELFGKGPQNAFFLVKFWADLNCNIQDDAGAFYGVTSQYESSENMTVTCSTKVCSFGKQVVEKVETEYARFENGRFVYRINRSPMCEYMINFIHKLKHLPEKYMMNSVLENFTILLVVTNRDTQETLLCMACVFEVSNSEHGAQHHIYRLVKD
T2 sequence (P46937 whole entry, looked up, the tested form may be a part): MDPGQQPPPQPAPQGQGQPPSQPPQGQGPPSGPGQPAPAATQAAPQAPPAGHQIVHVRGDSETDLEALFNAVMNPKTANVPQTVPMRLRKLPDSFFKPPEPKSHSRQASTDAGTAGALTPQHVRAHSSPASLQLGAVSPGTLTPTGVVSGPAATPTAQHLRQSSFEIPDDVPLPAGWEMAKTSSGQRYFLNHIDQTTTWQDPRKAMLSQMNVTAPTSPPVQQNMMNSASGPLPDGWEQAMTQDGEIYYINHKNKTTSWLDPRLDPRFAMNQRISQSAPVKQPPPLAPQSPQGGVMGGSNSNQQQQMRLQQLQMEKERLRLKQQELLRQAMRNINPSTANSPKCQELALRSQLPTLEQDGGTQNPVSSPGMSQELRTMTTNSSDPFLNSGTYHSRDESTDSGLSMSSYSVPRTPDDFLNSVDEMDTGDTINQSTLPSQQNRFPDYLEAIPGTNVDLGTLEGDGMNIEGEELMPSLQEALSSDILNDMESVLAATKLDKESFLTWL
T3 sequence (P46937 whole entry, looked up, the tested form may be a part): as above
T3 sequence (Q15562 whole entry, looked up, the tested form may be a part): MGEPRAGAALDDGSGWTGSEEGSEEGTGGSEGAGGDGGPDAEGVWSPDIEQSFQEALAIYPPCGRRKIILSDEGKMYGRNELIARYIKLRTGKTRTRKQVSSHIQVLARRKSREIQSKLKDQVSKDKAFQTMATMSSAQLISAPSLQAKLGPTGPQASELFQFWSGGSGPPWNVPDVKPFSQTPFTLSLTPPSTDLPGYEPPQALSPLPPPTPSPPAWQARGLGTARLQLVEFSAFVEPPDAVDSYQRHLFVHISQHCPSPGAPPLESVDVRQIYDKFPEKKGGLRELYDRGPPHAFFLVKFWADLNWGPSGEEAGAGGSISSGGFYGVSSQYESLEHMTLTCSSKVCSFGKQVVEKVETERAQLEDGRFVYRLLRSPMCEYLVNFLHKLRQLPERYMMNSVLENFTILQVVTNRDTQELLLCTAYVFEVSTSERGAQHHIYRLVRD
YAP1-TEAD4, sequence (P46937 whole entry, the tested form may be a part): as the sequence (P46937 whole entry, looked up, the tested form may be a part) above
YAP1-TEAD4, sequence (Q15561 whole entry, the tested form may be a part): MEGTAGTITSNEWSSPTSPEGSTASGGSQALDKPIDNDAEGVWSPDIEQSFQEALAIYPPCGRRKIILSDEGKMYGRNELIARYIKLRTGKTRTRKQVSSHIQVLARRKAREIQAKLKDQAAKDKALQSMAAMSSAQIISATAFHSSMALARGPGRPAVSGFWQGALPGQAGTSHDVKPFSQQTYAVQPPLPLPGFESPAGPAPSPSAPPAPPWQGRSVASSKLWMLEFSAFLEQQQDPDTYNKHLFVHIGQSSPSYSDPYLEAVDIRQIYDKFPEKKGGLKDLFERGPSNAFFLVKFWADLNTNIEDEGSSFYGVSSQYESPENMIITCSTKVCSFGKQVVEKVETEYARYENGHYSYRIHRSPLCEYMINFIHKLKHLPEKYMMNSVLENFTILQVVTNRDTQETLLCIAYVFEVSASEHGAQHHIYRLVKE
T4 sequence (P46937 whole entry, looked up, the tested form may be a part): as the sequence (P46937 whole entry, looked up, the tested form may be a part) above
T4 sequence (Q99594 whole entry, looked up, the tested form may be a part): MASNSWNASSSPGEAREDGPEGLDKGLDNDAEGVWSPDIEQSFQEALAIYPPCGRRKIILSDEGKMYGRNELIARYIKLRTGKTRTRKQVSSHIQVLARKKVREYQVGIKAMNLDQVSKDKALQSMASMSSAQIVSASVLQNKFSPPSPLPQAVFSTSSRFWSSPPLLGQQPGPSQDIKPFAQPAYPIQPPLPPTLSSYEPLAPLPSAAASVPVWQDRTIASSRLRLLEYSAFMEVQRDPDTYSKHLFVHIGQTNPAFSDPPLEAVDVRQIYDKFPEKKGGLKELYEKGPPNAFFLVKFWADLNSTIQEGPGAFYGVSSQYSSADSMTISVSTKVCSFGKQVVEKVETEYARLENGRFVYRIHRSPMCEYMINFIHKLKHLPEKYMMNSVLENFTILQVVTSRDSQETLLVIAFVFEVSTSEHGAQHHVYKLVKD

For the compound `O=C(NCCc1ccccc1)C(c1cccs1)N(C(=O)CCl)c1cccc(Cl)c1` (stereo unspecified), the inhibition entry in [1], in [7], in [8] and in [9] was “inactive” throughout. The Imax in [2] and in test [3] was 37% in each case. Also, the Ki in test [4] amounted to 17.3 µM. The T1/2 in test [5] came to 2.2 h. In test [6], the percent protein-compound adduct formation is 17%. The inhibition entry in [10] is “Active”.
For the compound `CCS(=O)(=O)Oc1ccc(CN(Cc2ccc(F)cc2)C(=O)CCl)cc1`, the inhibition entry in [1], in test [7] and in test [9] was “inactive” throughout. For the same compound, the Imax in test [2] and in test [3] was 38% throughout. Moreover, the Ki in [4] was determined as 45.8 µM. In addition, the T1/2 in [5] came to 3.3 h. For the same compound, the percent protein-compound adduct formation in test [6] was determined as 20%. For the same compound, the inhibition entry in [10] was “Active”.
For `COc1cccc(C2CC(Cc3cccs3)=NN2C(=O)CCl)c1OC` (stereo unspecified), the inhibition entry in test [1], in [7] and in test [9] was “inactive” throughout. In addition, the Imax in test [2] and in test [3] was 53% each time. Further, in test [4], the Ki turned out to be 37.7 µM. In addition, the T1/2 in test [5] amounted to 0.6 h. In addition, the inhibition entry in test [10], in [11] and in test [12] was “Active” each time.
Regarding `Cc1ccc(C2=NN(C(=O)CCl)C(c3ccco3)C2)cc1` (stereo unspecified), the inhibition entry in [1], in [7] and in [9] was “inactive” each time. Moreover, the Imax in test [2] and in [3] was 35% throughout. For the same compound, the inhibition result in [10] and in test [11] was “Active” each time.

(Values after ChEMBL document CHEMBL5329172, “Chloroacetamide fragment library screening identifies new scaffolds for covalent inhibition of the TEAD·YAP1 interaction” (RSC Med Chem, 2023).)
